Compound activity deposited in PubChem by The Scripps Research Institute Molecular Screening Center.
TAAR1 antag: human TAAR1 antagonism. Q96RJ0. CHO RD-HGA16 TAAR1, Fluo-8 calcium fluorescence, antagonist. inhibition, % at 3 µM. 360,000 tested, 1.5% active. AID 624466;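 active = inhibition above a per-plate cutoff, the mean inhibition of test compounds on that plate plus 3 SD, cut at about 49% in these data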;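 also: 0% = DMSO plus EC80 beta-PEA response and 100% = DMSO alone without agonist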
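Test system – hTAAR1-expressing CHO RD-HGA16 cells, Gα16-coupled · Also added – β-PEA at EC80 concentration, post-compound challenge · Compound – 3 µM, single point · Incubation – dye loading 75 min at 37 °C, then 30 min room temperature · Measured by – Fluo-8 intracellular calcium dye fluorescence, real-time kinetic reads · Benchmarks – vehicle and agonist controls · Replicates – singlicate, one well per test compound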
CHO parental Ca: counter-screen for OX1R antagonists: effect in parental CHO cells; parental CHO-K1, ATP-induced calcium, Fluo-8 fluorescence; inhibition, % at 5.6 µM; 330,000 tested, 0.63% active;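 active = inhibition above that plate's mean sample inhibition plus 3 SD, cut at about 26% in these data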;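 also: 0% = ATP-challenged DMSO wells and 100% = DMSO wells without ATP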
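Measured by: calcium-sensitive Fluo-8 fluorescence / Test system: CHO parental line / Controls: ATP-challenged DMSO wells low, unchallenged DMSO wells high / Measure: % inhibition / Compound: single nominal dose of 5.6 µM per compound / Replicates: single well per compound, no replicates / Reagent: ATP as calcium-mobilizing challenge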
OX1R antag-1: blocks the human orexin 1 receptor; inhibition, % at 5 µM; AID 434989; CHO/OX1R cells, Fluo-8 calcium fluorescence, orexin A; 330,000 tested, 0.43% active;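 active = inhibition above its plate's threshold, mean inhibition of all tested compounds on the plate plus 3 SD, cut at about 37% in these data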;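 also: 0% = orexin A challenge wells and 100% = SB-334867-A antagonist wells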
Target sequence (O43613 whole entry, looked up): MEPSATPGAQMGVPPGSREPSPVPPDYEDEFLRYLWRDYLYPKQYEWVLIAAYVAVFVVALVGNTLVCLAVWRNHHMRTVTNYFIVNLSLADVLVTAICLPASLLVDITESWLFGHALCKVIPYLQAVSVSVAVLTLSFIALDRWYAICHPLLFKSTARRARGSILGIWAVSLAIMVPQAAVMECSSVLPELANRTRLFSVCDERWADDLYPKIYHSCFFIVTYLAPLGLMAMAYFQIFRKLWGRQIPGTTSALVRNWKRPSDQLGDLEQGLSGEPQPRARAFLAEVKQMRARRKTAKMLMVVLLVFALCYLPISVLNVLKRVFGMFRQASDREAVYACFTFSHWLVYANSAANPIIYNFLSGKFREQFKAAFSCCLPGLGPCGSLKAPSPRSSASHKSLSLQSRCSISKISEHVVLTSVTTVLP
TAAR1 agonist: human TAAR1 agonism | Q96RJ0 | CHO RD-HGA16 TAAR1, Fluo-8 calcium fluorescence; vehicle wells 0%, saturating PEA agonist 100% | activation, % at 3 µM | 360,000 tested, 0.99% active | AID 624467;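 active = activation above the mean activation of all test compounds in the run plus 3 SD, cut at about 38% in these data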
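Benchmarks: low control DMSO, high control PEA (EC100); System: CHO RD-HGA16 cells carrying human TAAR1 plus Gα16; Detection: Fluo-8 fluorescence, 5 s baseline then 140 s kinetic read; Schedule: 17-24 h plating, Fluo-8 75 min 37 °C, 30 min RT; Read-out basis: % activation from peak over basal fluorescence ratio, DMSO-to-PEA scaled.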
OX1R antag-2: OX1R (human) antagonism | O43613 | OX1R-expressing cells, FRET antagonist read-out | inhibition, % at 6.6 µM | 330,000 tested, 1.8% active; in the data active = inhibition mostly above about 38%, no sharp cut-off; inactive = mostly below about 40%;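 also: 0% = agonist challenge alone and 100% = reference antagonist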
GalR3 antagonist: antagonists of human GalR3; O60755; HEK293 GalR3-CNG cAMP membrane potential fluorescence; galR3 body fused to GalR1 C-terminus; inhibition, % at 3 µM; 360,000 tested, 0.44% active; AID 651719;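 active = inhibition above the screen-wide average plus 3 SD, cut at about 13% in these data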;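 also: forskolin and galanin both at EC90 stimulate the cells; cAMP rise reported by CNG channel membrane potential dye signal; 0% = forskolin plus galanin with DMSO and 100% = forskolin alone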
Target sequence (O60755 1-299 limits assumed): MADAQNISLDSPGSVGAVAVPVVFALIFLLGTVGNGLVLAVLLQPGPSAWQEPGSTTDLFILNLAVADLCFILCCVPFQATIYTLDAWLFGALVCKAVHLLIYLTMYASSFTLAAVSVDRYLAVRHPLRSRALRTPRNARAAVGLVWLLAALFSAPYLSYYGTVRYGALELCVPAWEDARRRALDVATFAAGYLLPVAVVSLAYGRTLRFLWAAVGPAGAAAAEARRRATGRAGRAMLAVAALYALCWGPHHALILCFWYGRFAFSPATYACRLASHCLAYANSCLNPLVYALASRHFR
nonsel antag count: nonselective antagonist in TAAR1 antagonist counter-screen. shares compounds with TAAR1 antag. counterscreen cell line, calcium fluorescence, antagonist mode. inhibition, % at 3 µM. 2,400 tested, 77% active; in the data active = inhibition above about 22%;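 also: CHO-Ga16 host cells stimulated with ATP at an EC80 level; 0% = agonist EC80 plus vehicle and 100% = vehicle without agonist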
TAAR1 ant conf: confirmation of human TAAR1 antagonists | shares compounds with TAAR1 antag | inhibition, % at 3 µM | 2,400 tested, 40% active | TAAR1-expressing cells, fluorescence antagonist read-out; in the data active = inhibition above about 49%;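 also: CHO-Ga16 host cells challenged with agonist PEA near its EC80; 0% = agonist at EC80 plus vehicle and 100% = vehicle with no agonist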
Ga16 nonsel ag: counter-screen for TAAR1 antagonists: nonselective Ga16 agonists. shares compounds with TAAR1 antag. Ga16-expressing cells, calcium fluorescence, agonist counterscreen. activation, % at 3 µM. 2,400 tested, 18% active. AID 651953; in the data active = activation above about 12%;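 also: 0% = vehicle wells and 100% = saturating stimulus response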
TAAR1 ag count: TAAR1 agonism, antagonist counter-screen; shares compounds with TAAR1 antag; hTAAR1 cell line, fluorescence activation, agonist mode; activation, % at 3 µM; 2,400 tested, 2% active; in the data active = activation above about 37%;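 also: CHO cells stably expressing TAAR1 with calcium dye readout; 0% = DMSO vehicle and 100% = full agonist response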
* marks the source's active call; other numbers are inactive results; . = not tested or not shown. The list is not random: actives were taken first. Their share in the collection is about 4.2%.

SMILES | TAAR1 antag | CHO parental Ca | OX1R antag-1 | TAAR1 agonist | OX1R antag-2 | GalR3 antagonist | nonsel antag count | TAAR1 ant conf | Ga16 nonsel ag | TAAR1 ag count
Cc1cccc(/C=C2\Sc3ccc(C(=O)N4CCC(C(N)=O)CC4)cc3N(C)C2=O)c1 | 60* | -5 | 2 | 7 | 3 | -9 | 18 | 26 | 6 | 6
CCN1C(=O)C(CC(=O)Nc2ccc(OC)cc2)N(CCc2ccc(F)cc2)C1=S (configuration not stated) | 69* | -2 | -8 | 11 | 6 | -3 | 42* | 59* | 13* | 12
CC(C)OC(=O)c1ccc(NC(=O)c2cncc(Br)c2)cc1 | 65* | -13 | -34 | 20 | 25 | 1 | 27* | 44 | 16* | 15
COc1ccc(C(=O)Nc2ccc(N3CCCC3)cc2)cc1 | -9 | -5 | -2 | 0 | 30 | 2 | . | . | . | .
CCOC(=O)Cc1csc(NC(=O)CSc2nc(N)c3c(C)c(C)sc3n2)n1 | 28 | -3 | -3 | 3 | 31 | -1 | . | . | . | .
NC(=O)c1nsc(C(=O)N(c2ccccc2)C(C(=O)NCC2CCCO2)c2ccc(F)cc2)c1N (configuration not stated) | 51* | -19 | -28 | 14 | 16 | -2 | 20 | 39 | 9 | 13
COc1cccc(CN(C)C(=O)c2ccccc2Sc2ccccc2C#N)c1 | 21 | -18 | -21 | 3 | 24 | 0 | . | . | . | .
COCCNc1nc(Oc2ccc(NC(C)=O)cc2)c2sc(-c3ccccc3)cc2n1 | 55* | . | . | 8 | . | -6 | 52* | 50* | 9 | 8
Cc1ccc(S(=O)(=O)Nc2ccc(C(=O)Nc3ccncc3)cc2)cc1 | -18 | -5 | -2 | 1 | 24 | -4 | . | . | . | .
O=C(Nc1ccc2nc(SCc3ccc(Cl)cc3)sc2c1)c1ccccc1C(=O)N1CCOCC1 | 76* | -15 | 9 | 20 | 25 | -2 | 34* | 54* | 11 | 12
Cc1ccc(C(=O)Nc2nc(-c3ccccn3)cs2)s1 | 1 | -12 | 7 | 5 | 6 | -3 | . | . | . | .
Cc1ccc(C(C(=O)NCc2ccccc2)N(Cc2ccco2)C(=O)c2snc(C(N)=O)c2N)o1 (configuration not stated) | 71* | -27 | -37 | 14 | 24 | -6 | 30* | 56* | 8 | 12
FC(F)(F)c1ccc2c(c1)nc1n2CCCC1 | 22 | -11 | -24 | 4 | 25 | -7 | . | . | . | .
COc1ccc(-n2cc(-c3ccccc3)c3c(N4CCOCC4)ncnc32)cc1 | 69* | -2 | -31 | 5 | 19 | 0 | 24* | 47 | 8 | 16
CCOC(=O)c1cc(C(C)(C)C)oc1CN | 21 | -3 | -12 | 0 | 30 | -3 | . | . | . | .
CCC(=O)N1Cc2cc(C(=O)NCCOC)nc(-c3cccc(-c4ccc(C#N)cc4)c3)c2[C@H]1CCO | 22 | . | . | 2 | . | -5 | . | . | . | .
CCN(CC(=O)NCc1ccc(Cl)cc1)S(=O)(=O)c1ccc(NC(C)=O)cc1 | 78* | -15 | -12 | 19 | 3 | -5 | 21 | 47 | 9 | 11
CC1(C)CC(N2CCCC2)=CC(=[N+]2CCCC2)C1 | -7 | -6 | -7 | 1 | 10 | 0 | . | . | . | .
COc1ccc(C(NC(C)=O)c2cc(Cl)c3cccnc3c2O)cc1OC (configuration not stated) | -3 | -24 | -11 | 12 | 19 | -5 | . | . | . | .
COc1ccc(Cn2c(N)c(C#N)c3nc4ccccc4nc32)cc1 | 10 | -11 | 28 | 11 | 22 | -5 | . | . | . | .
COc1cccc(-c2csc(N3CCN(C(=S)NCC(C)C)CC3)n2)c1 | 65* | -12 | -18 | 6 | 23 | -9 | 42* | 44 | 5 | 0
CCC(c1nnnn1CC1CCCO1)N(CCN1CCOCC1)Cc1cc2cc(C)ccc2[nH]c1=O (configuration not stated) | -1 | . | . | 9 | . | -1 | . | . | . | .
COc1ccc(-n2nc(C(=O)NCC(=O)Nc3cc(OC)c(OC)c(OC)c3)c3ccccc3c2=O)cc1OC | 64* | -25 | -29 | 16 | -2 | -6 | 29* | 51* | 7 | 13
Cc1ccc(C(=O)OCC(=O)Nc2nc(-c3ccccc3)cs2)cc1NC(=O)c1ccco1 | 83* | -9 | 0 | 16 | 35 | -4 | 37* | 54* | 9 | 7
COc1cccc(/C=C/C(=C2/C(=O)N(c3ccccc3)N=C2C)c2ccc(C)cc2)c1OC | -2 | -2 | -4 | 1 | 9 | -4 | . | . | . | .
SMILES | TAAR1 antag | CHO parental Ca | OX1R antag-1 | TAAR1 agonist | OX1R antag-2 | GalR3 antagonist | nonsel antag count | TAAR1 ant conf | Ga16 nonsel ag | TAAR1 ag count
COc1cccc(CN(C)C(=O)C(CCSC)NS(=O)(=O)c2ccc3c(c2)OCCO3)c1OC (configuration not stated) | 75* | -15 | -12 | 18 | 41 | -1 | 38* | 63* | 12* | 14
COc1ccc(N2CCN(C(=O)c3cc4c(s3)-c3ccccc3S(=O)(=O)C4)CC2)cc1 | 52* | -19 | -20 | 13 | 8 | -3 | 30* | 42 | 7 | 9
O=C(Cn1cnc2c(nnn2-c2ccccc2)c1=O)NCc1ccc(F)cc1 | -21 | 0 | -8 | 1 | -19 | . | . | . | . | .
CC(C)CN1CCC(=O)N([C@H](CSc2ccccc2)Cc2ccccc2)CC1 | 53* | -30 | -48 | 10 | 35 | -6 | 18 | 30 | 11 | 18
COc1ccc(Br)cc1CN1CCN(S(=O)(=O)Cc2ccccc2)CC1 | 56* | -19 | -34 | 0 | 31 | -6 | 5 | 37 | 5 | 12
O=C1Nc2ccccc2C(=O)N2[C@H](c3ccc(F)cc3)[C@@H]3C(=O)N(Cc4ccccc4)C(=O)[C@@H]3[C@H]12 | 5 | -13 | -13 | 16 | 18 | -8 | . | . | . | .
CCOC(=O)c1sc(NC(=O)c2cccc(S(=O)(=O)N(CC)CC)c2)cc1C | 61* | -22 | -16 | 11 | 27 | -4 | 47* | 63* | 10 | 6
